11 molecules from ChEMBL document CHEMBL3259660, “Haloemodin as novel antibacterial agent inhibiting DNA gyrase and bacterial topoisomerase I” (J Med Chem, 2014) can be followed below.

Broadly, the IC90 is the concentration needed for an effect of 90%.

Series [1] concerns Brevibacillus laterosporus. Nature of the series: Antibacterial activity against Brevibacillus laterosporus ATCC 64 assessed as growth inhibition by agar dilution assay. In kind it is functional. A general note: In agar dilution, organisms are placed on agar that contains the substance at set levels.
Series [2] is described as follows: Cytotoxicity against CHL cells assessed as cell viability at 0.256 mg/ml after 24 hrs by MTT assay. The following applies: chinese hamster, read-out: Activity. Type of series: cell-based, Cricetulus griseus. The essentials: (§1)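 CHL fibroblasts seeded at about 5 × 10^4 cells/mL, incubated overnight at 37 °C, 5% CO2, then exposed to compound at different concentrations for 24 h. Viability read by MTT, absorbance at 570 nm, relative to cells in medium alone (100%). Triplicate.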

The subject of the next series is Bacillus cereus. Nature of the series: Antibacterial activity against Bacillus cereus ATCC 10231 assessed as growth inhibition by agar dilution assay. In kind it is functional.
Another series deals with Escherichia coli. Nature of the series: Antibacterial activity against Escherichia coli ATCC 25922 assessed as growth inhibition by agar dilution assay. Type of series: functional. Summed up:
(§2)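 Agar dilution MIC per CLSI (aerobic and anaerobic methods); compounds dissolved in DMSO, reference antibiotics in sterile water. MIC taken as lowest concentration with no visible growth; determined at least twice on separate days, higher value reported. Clinical isolate ranges summarized as MIC50/MIC90.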

Series [3] relates to Staphylococcus aureus. Briefly: microbe, parasite or virus in culture. Type of series: functional. The following applies: ATCC 6538.
Series [4] relates to Pseudomonas aeruginosa. Nature of the series: Antibacterial activity against Pseudomonas aeruginosa ATCC 27853 assessed as growth inhibition by agar dilution assay. In kind it is functional. Summed up: as §2
In series [5] the test system is Staphylococcus aureus. Briefly: Antibacterial activity against Staphylococcus aureus ATCC 29213 assessed as growth inhibition by agar dilution assay. In kind it is functional. The essentials: as §2
Series [6] has as its system Staphylococcus aureus. Briefly: Antibacterial activity against methicillin-resistant Staphylococcus aureus assessed as growth inhibition by agar dilution assay. Type of series: functional. The essentials:
(§3)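 CLSI agar dilution MIC against aerobic and anaerobic strains. Test compounds were dissolved in DMSO and reference antibiotics in sterile water. MIC was taken as the lowest concentration showing no bacterial growth. Each MIC was determined at least twice on separate days, and the higher value was reported. E. coli PQ 37 was cultured in LA medium.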

Series [7] deals with Staphylococcus epidermidis. Nature of the series: Antibacterial activity against methicillin-sensitive Staphylococcus epidermidis assessed as growth inhibition by agar dilution assay. Type of series: functional. The essentials:
as §2

Series [8] has as its system Staphylococcus epidermidis. Briefly: Antibacterial activity against methicillin-resistant Staphylococcus epidermidis assessed as growth inhibition by agar dilution assay. Type of series: functional. The essentials: as §3
For series [9], the system named is Staphylococcus aureus. Nature of the series: Antibacterial activity against methicillin-sensitive Staphylococcus aureus assessed as growth inhibition by agar dilution assay. In kind it is functional. Summed up: as §2
The nature of series [10]: Cytotoxicity against CHL cells assessed as cell viability after 24 hrs by MTT assay. Type of series: cell-based, Cricetulus griseus. The following applies: chinese hamster. Summed up: as §1
In general terms: Tetrazolium assays rely on reduction of a dye to a coloured formazan, in cell work by metabolically active cells.

The test system of series [11] is Staphylococcus aureus. Nature of the series: In vivo antibacterial activity against Staphylococcus aureus in New zealand rabbit keratitis model assessed as suppression of conjuctival congestion, conjuctival chemosis, infiltration, operative ulcer area and depth at 3 mg/ml administered topically every 4 hrs for four doses every day for 10 days starting 24 hrs post-infection by slit lamp biomicroscopy. Type of series: functional, organism-based. Summed up: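 NZW rabbits (2.0−3.0 kg), anesthetized with iv sodium pentobarbital 30 mg/kg, given intracorneal S. aureus (about 7.5 × 10^6 CFU) from an overnight LB culture. Starting 24 h post-infection, 30 μL drops applied topically per eye every 4 h, four doses daily (8 a.m.–8 p.m.), for 10 days, masked. Test compound in PEG–water (1:1). Slit-lamp biomicroscopy before and after.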

The subject of series [12] is Streptococcus pneumoniae. Nature of the series: Antibacterial activity against Streptococcus pneumoniae assessed as growth inhibition by agar dilution assay. Type of series: functional. Summed up:
as §2

The subject of series [13] is Streptococcus pneumoniae. Briefly: Antibacterial activity against Streptococcus pneumoniae ATCC 49619 assessed as growth inhibition by agar dilution assay. In kind it is functional. The essentials: as §2
In series [14] the test system is Bacteroides fragilis. Briefly: Antibacterial activity against Bacteroides fragilis ATCC 25285 assessed as growth inhibition by agar dilution assay. In kind it is functional. Summed up:
as §2

The subject of series [15] is Bacteroides fragilis. Nature of the series: Antibacterial activity against Bacteroides fragilis assessed as growth inhibition by agar dilution assay. In kind it is functional. The essentials:
as §2

The subject of series [16] is Pseudomonas aeruginosa. Nature of the series: Antibacterial activity against Pseudomonas aeruginosa assessed as growth inhibition by agar dilution assay. Type of series: functional. The essentials: as §3

Each structure is given as a SMILES string. Converted amounts (≈) assume the structure as drawn. The source made the active and inactive calls. No cut-off for these calls is given here.

`Cc1cc(O)c2c(c1)C(=O)c1cc(O)c(I)c(O)c1C2=O`: the MIC is 16 µg/mL (≈ 40.4 µM) in series [1]; 16 µg/mL (≈ 40.4 µM) with Bacillus cereus; more than 256 µg/mL in the series with Escherichia coli; 16 µg/mL (≈ 40.4 µM) in the series with Staphylococcus aureus [3]; more than 256 µg/mL with Pseudomonas aeruginosa [4]; 32 µg/mL (≈ 80.8 µM) in the series on Staphylococcus aureus [5]. The viability at 24 h, 0.256 mg/ml in series [2] is more than 75%.
As to `CN[C@H](CC(C)C)C(=O)N[C@H]1C(=O)N[C@@H](CC(N)=O)C(=O)N[C@H]2C(=O)N[C@H]3C(=O)N[C@H](C(=O)N[C@H](C(=O)O)c4cc(O)cc(O)c4-c4cc3ccc4O)[C@H](O)c3ccc(c(Cl)c3)Oc3cc2cc(c3O[C@@H]2O[C@H](CO)[C@@H](O)[C@H](O)[C@H]2O[C@H]2C[C@](C)(N)[C@H](O)[C@H](C)O2)Oc2ccc(cc2Cl)[C@H]1O.Cl` [VANCOMYCIN HYDROCHLORIDE], the MIC (in series [1]; in the series with Bacillus cereus) was 2 µg/mL throughout.
Turning to `CO[C@@]1(NC(=O)Cc2cccs2)C(=O)N2C(C(=O)[O-])=C(COC(N)=O)CS[C@@H]21.[Na+]` [CEFOXITIN SODIUM], the MIC turned out to be 128 µg/mL in the series with Staphylococcus aureus [6]; 1 µg/mL in series [7]; 128 µg/mL in series [8]; 0.5 µg/mL with Staphylococcus aureus [9]; 2 µg/mL in the series with Staphylococcus aureus [5].
`Cc1cc2c(c(O)c1I)C(=O)c1c(O)c(I)c(O)c(I)c1C2=O`: the MIC in series [1] was 8 µg/mL (≈ 12.3 µM); in the series on Bacillus cereus, 8 µg/mL (≈ 12.3 µM); with Escherichia coli, more than 256 µg/mL; with Staphylococcus aureus [3], 8 µg/mL (≈ 12.3 µM); with Pseudomonas aeruginosa [4] it was more than 256 µg/mL; in the series with Staphylococcus aureus [5], 16 µg/mL (≈ 24.7 µM). In addition, the viability at 24 h, 0.256 mg/ml in series [2] was more than 75%. In addition, the concentration for an effect of 90% (IC90) at 24 h in series [10] worked out at 128 µg/mL (≈ 198 µM).
For the molecule `CC1COc2c(N3CCN(C)CC3)c(F)cc3c(=O)c(C(=O)O)cn1c23` (stereo not drawn), the inhibition entry in the series on Staphylococcus aureus [11] is “Active”.
In the case of `Cc1c(Cl)c(O)c2c(c1Cl)C(=O)c1c(Cl)c(O)cc(O)c1C2=O`, the MIC is 8 µg/mL (≈ 21.4 µM) in series [1]; 8 µg/mL (≈ 21.4 µM) in the series with Bacillus cereus; more than 256 µg/mL in the series on Escherichia coli; 8 µg/mL (≈ 21.4 µM) against Staphylococcus aureus [3]; more than 256 µg/mL in the series with Pseudomonas aeruginosa [4]; 16 µg/mL (≈ 42.8 µM) in the series with Staphylococcus aureus [5]. Besides, the viability at 24 h, 0.256 mg/ml in series [2] was more than 75%. Also, in [10], the IC90 at 24 h is 256 µg/mL (≈ 685 µM).
Consider `Cc1cc(O)c2c(c1)C(=O)c1c(Cl)c(O)c(I)c(O)c1C2=O`, for which the MIC in series [1] was 32 µg/mL (≈ 74.3 µM); in the series on Bacillus cereus, 32 µg/mL (≈ 74.3 µM); in the series with Escherichia coli, more than 256 µg/mL; against Staphylococcus aureus [3], 32 µg/mL (≈ 74.3 µM); with Pseudomonas aeruginosa [4], more than 256 µg/mL; in the series on Staphylococcus aureus [5], 64 µg/mL (≈ 149 µM). Moreover, in [2], the viability at 24 h, 0.256 mg/ml is more than 75%.
As for `CC1(C)S[C@@H]2[C@H](NC(=O)Cc3ccccc3)C(=O)N2[C@H]1C(=O)[O-].[Na+]` [PENICILLIN G SODIUM], the values for the MIC in the series with Streptococcus pneumoniae [12] and in the series with Streptococcus pneumoniae [13] were 8 µg/mL and 0.25 µg/mL, respectively.
Turning to `CCC[C@@H]1C[C@@H](C(=O)N[C@@H]([C@H]2O[C@H](SC)[C@H](OP(=O)(O)O)[C@@H](O)[C@H]2O)[C@H](C)Cl)N(C)C1` [CLINDAMYCIN PHOSPHATE], the MIC with Bacteroides fragilis [14] was 0.5 µg/mL; in the series on Bacteroides fragilis [15], 0.03 µg/mL.
`CCN1CCN(C(=O)N[C@@H](C(=O)N[C@@H]2C(=O)N3[C@@H]2SC(C)(C)[C@@H]3C(=O)[O-])c2ccccc2)C(=O)C1=O.[Na+]` [PIPERACILLIN SODIUM]: the figures for the MIC in the series on Escherichia coli, with Pseudomonas aeruginosa [4] and in the series with Pseudomonas aeruginosa [16] were 4 µg/mL, 4 µg/mL and 2 µg/mL, respectively.
For `Cc1cc(O)c2c(c1)C(=O)c1c(Br)c(O)c(Br)c(O)c1C2=O`, the MIC in [1] was 8 µg/mL (≈ 18.7 µM); with Bacillus cereus it was 8 µg/mL (≈ 18.7 µM); in the series on Escherichia coli it was more than 256 µg/mL; in the series on Staphylococcus aureus [3] it was 8 µg/mL (≈ 18.7 µM); in the series on Pseudomonas aeruginosa [4], more than 256 µg/mL; in the series on Staphylococcus aureus [5], 16 µg/mL (≈ 37.4 µM). The viability at 24 h, 0.256 mg/ml in [2] was more than 75%. The IC90 at 24 h in series [10] stood at 128 µg/mL (≈ 299 µM).
